The source made the active and inactive calls. The rule behind the calls is not given here.
Tests used:
BaF3 [1] = experiment: Antiproliferative activity against mouse BA/F3 cells after 72 hrs by CellTiter-Glo assay; type: cell-based; conditions: BaF3, 72 h
U-937 = experiment: Antiproliferative activity against human U937 cells at […] to […] nM after 72 hrs by CellTiter-Glo assay; type: functional, cell-based
[2] = molecular target: T1, Mitogen-activated protein kinase kinase kinase 7 (Homo sapiens, UniProt O43318); experiment: Inhibition of TAK1 (unknown origin) by LanthaScreen assay
T1 sequence (O43318 whole entry): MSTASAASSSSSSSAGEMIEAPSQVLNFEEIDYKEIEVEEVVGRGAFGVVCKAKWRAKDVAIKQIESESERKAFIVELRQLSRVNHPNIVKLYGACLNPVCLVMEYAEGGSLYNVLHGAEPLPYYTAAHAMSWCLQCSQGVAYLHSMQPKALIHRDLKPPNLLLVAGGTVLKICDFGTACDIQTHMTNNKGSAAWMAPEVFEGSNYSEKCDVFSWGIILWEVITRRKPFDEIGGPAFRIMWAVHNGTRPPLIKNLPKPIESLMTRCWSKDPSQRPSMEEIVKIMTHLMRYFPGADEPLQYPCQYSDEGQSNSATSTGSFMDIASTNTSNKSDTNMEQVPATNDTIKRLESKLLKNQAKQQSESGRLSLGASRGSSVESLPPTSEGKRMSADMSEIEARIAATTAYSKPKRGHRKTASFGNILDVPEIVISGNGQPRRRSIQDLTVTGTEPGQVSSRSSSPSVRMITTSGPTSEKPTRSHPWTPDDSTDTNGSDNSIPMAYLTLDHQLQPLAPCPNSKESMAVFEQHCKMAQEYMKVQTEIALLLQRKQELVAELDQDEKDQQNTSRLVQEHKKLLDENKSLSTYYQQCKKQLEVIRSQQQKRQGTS

[3] = Antiproliferative activity against human SW156 cells harboring wild type KRAS after 72 hrs by CellTiter-Glo assay; type: functional, cell-based
BaF3 [4] = experiment: Antiproliferative activity against mouse BA/F3 cells harboring KRAS G12D mutant after 72 hrs in presence of IL-3 by CellTiter-Glo assay; type: functional, cell-based; conditions: BaF3, 72 h
[5] = molecular target: T2, Mitogen-activated protein kinase kinase kinase 7 (Homo sapiens) (UniProt O43318); experiment: Inhibition of TAK1 in RA patient-derived synovial fibroblasts assessed as inhibition of TNFalpha-induced cytokine secretion at 3 uM preincubated for 3 hrs followed by TNFalpha stimulation measured after 18 hrs by sandwich immunoassay
T2 sequence (whole entry): T1 sequence (O43318 whole entry)
How it was run: (§1)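 Primary RA synovial fibroblasts (donor RA2159) seeded 1000 cells/well and grown ~24 h at 37 °C, 5% CO2. Starved overnight in basal medium, then ~4 h in basal medium with 0.1% BSA. Two adjacent wells pooled per replicate, in biological duplicate. Supernatants diluted 1:3 and run on Luminex 27-plex/21-plex sandwich immunoassays for 48 analytes, with spiked-ligand and mock-supernatant background controls.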

NCI-H23 [6] = experiment: Antiproliferative activity against human NCI-H23 cells harboring KRAS G12C mutant after 72 hrs by CellTiter-Glo assay; type: functional, cell-based
How it was run: (§2)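 NCI-H23 or NCI-H358 cells seeded at 2000 cells/well and grown 48 h before drug. Varying doses were added and cells incubated 72 h. Viability was read as CellTiter-Glo luminescence, and growth-inhibition IC50 was calculated from dose-response curves.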

MOLM-14 = experiment: Antiproliferative activity against human MOLM14 cells harboring FLT3-ITD mutant at […] to […] nM after 72 hrs by CellTiter-Glo assay; type: functional, cell-based
PANC-1 = experiment: Antiproliferative activity against human PANC1 cells harboring KRAS G12D mutant after 72 hrs by CellTiter-Glo assay; type: functional, cell-based; conditions: PANC-1, 72 h
BaF3 [7] = experiment: Antiproliferative activity against mouse BA/F3 cells harboring NRAS G12D mutant after 72 hrs in presence of IL-3 by CellTiter-Glo assay; type: functional, cell-based; conditions: BaF3, 72 h
How it was run: (§3)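 Ba/F3 parental or RAS-transformed cells were seeded at 1000 viable cells/well, without or with IL-3 as the line states, at 37 °C and 5% CO2. After 4 h, nine four-fold serial dilutions were added in triplicate (final 0.5–30,000 nM, 0.3% DMSO). DMSO wells served as 100% viability.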

[8] = Antiproliferative activity against human URMC6 cells harboring wild type KRAS after 72 hrs by CellTiter-Glo assay; type: functional, cell-based
[9] = molecular target: Receptor-type tyrosine-protein kinase FLT3 (Homo sapiens, UniProt P36888); experiment: Inhibition of FLT3 (unknown origin)
[10] = molecular target: T2, Mitogen-activated protein kinase kinase kinase 7 (Homo sapiens); experiment: Inhibition of biotin-labeled N-(2-(2-(2-(2-(4-(4-((4-((2-Acrylamidophenyl)amino)-5-chloropyrimidin-2-yl)amino)phenyl)piperazin-1-yl)ethoxy)ethoxy)ethoxy)ethyl)-5-((3aS,4S,6aR)-2-oxohexahydro-1H-thieno[3,4-d]imidazol-4-yl)pentanamide probe binding to TAK1 in human NCI-H358 cells at 10 uM after 6 hrs by immunoblot based competitive pull down assay; type: cell-based
How it was run: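 H358 cells given 1 or 10 μM compound for 6 h, medium removed, cells rinsed twice with cold PBS and lysed in MPER buffer. Lysates incubated overnight at 4 °C with 1 μM biotinylated covalent probe, captured on streptavidin beads, and TAK1 recovery assessed by immunoblotting with anti-TAK1 antibody.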

BaF3 [11] = experiment: Antiproliferative activity against mouse BA/F3 cells harboring KRAS G12D mutant after 72 hrs by CellTiter-Glo assay; type: functional, cell-based; conditions: BaF3, 72 h
[12] = molecular target: T2, Mitogen-activated protein kinase kinase kinase 7 (Homo sapiens); experiment: Inhibition of TAK1 in RA patient-derived synovial fibroblasts assessed as inhibition of IL-1alpha-induced cytokine secretion at 3 uM preincubated for 3 hrs followed by IL-1alpha stimulation measured after 18 hrs by sandwich immunoassay; how it was run: as §1
[13] = molecular target: T2, Mitogen-activated protein kinase kinase kinase 7 (Homo sapiens); experiment: Inhibition of TAK1 in RA patient-derived synovial fibroblasts assessed as inhibition of poly(I:C)-induced cytokine secretion at 3 uM preincubated for 3 hrs followed by poly(I:C) stimulation measured after 18 hrs by sandwich immunoassay; how it was run: as §1
BaF3 [14] = experiment: Antiproliferative activity against mouse BA/F3 cells harboring NRAS G12D mutant after 72 hrs by CellTiter-Glo assay; type: functional, cell-based; conditions: BaF3, 72 h; how it was run: as §3
SK-CO-1 = experiment: Antiproliferative activity against human SKCO1 cells harboring KRAS G12V mutant after 72 hrs by CellTiter-Glo assay; type: functional, cell-based; conditions: SK-CO-1, 72 h
[15] = Increase in secretion of basic-FGF in TNFalpha activated RA patient-derived synovial fibroblasts at 0.6 to 3 uM preincubated for 3 hrs followed by TNFalpha stimulation measured after 18 hrs by sandwich immunoassay; conditions: human
How it was run: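 Primary RA patient synovial fibroblasts (donor RA2159) were seeded at 1000 cells/well, grown about 24 h, then starved overnight and again about 4 h in basal medium with 0.1% BSA. Cells were pre-incubated 3 h with inhibitor (0.6 or 3 μM) or DMSO, then stimulated 18 h with 10 ng/mL TNFα. Paired wells were pooled, in biological duplicate. Pooled supernatants were diluted 1:3 and read on Luminex bead sandwich immunoassays, with mock-medium background and spiked-ligand controls.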

HEL = experiment: Antiproliferative activity against human HEL cells at […] to […] nM after 72 hrs by CellTiter-Glo assay; type: functional, cell-based
NCI-H358 [16] = experiment: Antiproliferative activity against human NCI-H358 cells harboring KRAS G12C mutant after 72 hrs by CellTiter-Glo assay; type: functional, cell-based; how it was run: as §2
SW-620 = experiment: Antiproliferative activity against human SW620 cells harboring KRAS G12V mutant after 72 hrs by CellTiter-Glo assay; type: functional, cell-based; conditions: SW-620, 72 h
NALM-6 = experiment: Antiproliferative activity against human NALM6 cells harboring NARS A146T mutant at […] to […] nM after 72 hrs by CellTiter-Glo assay; type: functional, cell-based
ASPC1 = experiment: Antiproliferative activity against human AsPC1 cells harboring KRAS G12D mutant after 72 hrs by CellTiter-Glo assay; type: functional, cell-based; conditions: ASPC1, 72 h
NCI-H358 [17] = experiment: Antiproliferative activity against human NCI-H358 cells harboring KRAS G12C mutant at; type: functional, cell-based
NCI-H23 [18] = experiment: Antiproliferative activity against human NCI-H23 cells harboring KRAS G12C mutant at; type: functional, cell-based

Receptor-type tyrosine-protein kinase FLT3, sequence (P36888 whole entry): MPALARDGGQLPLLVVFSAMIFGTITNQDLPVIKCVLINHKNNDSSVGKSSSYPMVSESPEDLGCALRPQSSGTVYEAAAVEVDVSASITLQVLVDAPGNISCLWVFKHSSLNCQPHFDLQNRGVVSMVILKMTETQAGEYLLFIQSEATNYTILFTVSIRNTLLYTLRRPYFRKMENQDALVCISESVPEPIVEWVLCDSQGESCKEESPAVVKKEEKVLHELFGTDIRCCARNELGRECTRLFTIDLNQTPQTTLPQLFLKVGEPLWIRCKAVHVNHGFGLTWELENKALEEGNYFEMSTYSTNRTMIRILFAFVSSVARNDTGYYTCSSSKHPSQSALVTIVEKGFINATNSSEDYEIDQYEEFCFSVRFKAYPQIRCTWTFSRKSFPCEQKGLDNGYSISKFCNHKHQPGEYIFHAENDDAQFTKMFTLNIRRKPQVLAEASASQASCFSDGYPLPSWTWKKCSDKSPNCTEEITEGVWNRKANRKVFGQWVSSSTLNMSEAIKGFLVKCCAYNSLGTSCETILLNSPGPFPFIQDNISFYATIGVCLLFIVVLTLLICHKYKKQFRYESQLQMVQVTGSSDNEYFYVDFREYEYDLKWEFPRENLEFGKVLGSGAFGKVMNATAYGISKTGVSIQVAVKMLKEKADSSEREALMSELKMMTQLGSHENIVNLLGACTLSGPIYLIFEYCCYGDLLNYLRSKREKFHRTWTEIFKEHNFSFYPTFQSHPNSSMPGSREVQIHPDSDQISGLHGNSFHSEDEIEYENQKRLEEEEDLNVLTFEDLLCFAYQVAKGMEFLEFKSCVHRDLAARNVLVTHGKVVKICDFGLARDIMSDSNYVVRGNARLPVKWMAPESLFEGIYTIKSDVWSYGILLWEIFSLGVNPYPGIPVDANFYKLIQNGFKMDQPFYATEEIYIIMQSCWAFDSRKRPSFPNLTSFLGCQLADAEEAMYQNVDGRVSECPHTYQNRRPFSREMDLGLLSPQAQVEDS

C=CC(=O)Nc1ccccc1Oc1nc(Nc2ccc(N3CCN(C)CC3)cc2)ncc1Cl
IC50 (BaF3 [1]): 274 nM
Activity (U-937): Active
IC50 [2]: 5.1 nM
IC50 [3]: 2880 nM
IC50 (BaF3 [4]): 93 nM
inhibition [5]: Active
Activity (NCI-H23 [6]): Active
Activity (MOLM-14): Active
IC50 (PANC-1): 1260 nM
IC50 (BaF3 [7]): 61 nM
IC50 [8]: 524 nM
IC50 [9]: 0.63 nM
inhibition [10]: Active
IC50 (BaF3 [11]): 28 nM
inhibition [12]: Active
inhibition [13]: Active
IC50 (BaF3 [14]): 10 nM
IC50 (SK-CO-1): 294 nM
Activity [15]: Toxic
Activity (HEL): inactive
Activity (NCI-H358 [16]): Active
IC50 (SW-620): 767 nM
Activity (NALM-6): inactive
IC50 (ASPC1): 1850 nM

N#CC[C@H](C1CCCC1)n1cc(-c2ncnc3[nH]ccc23)cn1
Activity (NCI-H358 [17]): Active
Activity (NCI-H23 [18]): Active
